Published values pooled from the literature.

For `Nc1ncnc2c1c(/C=C/C(=O)N1CCOCC1)nn2CC1CCCC1`, the EC50 was > 30 µM (OE33; cell growth or viability, resazurin; 5 days).
`CC(C)(C)c1cnc(CSc2cnc(NC(=O)C3CCN(CCCCCCCCSc4cccc5c4CN(C4CCC(=O)NC4=O)C5=O)CC3)s2)o1` (centres unmarked) has a viability of 0% (HH; cell growth or viability, CCK-8; 0.2 µM).
For `O=C(Nc1ccc(Oc2nnc(-c3ccc(Cl)cc3)c3ccccc23)cc1)c1cccc([N+](=O)[O-])c1`, the cell death was 32.3% (HepG2; cell growth or viability, MTT; 0.625 µM).
`O=C(Nc1ccccc1)Nc1ccc(C(F)(F)F)cc1` has an IC50 of 8.31 µM (LAD2; degranulation).
The EC50 of `CNc1ncc2c(/C=C/C(=O)N3CCC(OC)CC3)nn(CC3CCCC3)c2n1` is reported as 6.72 µM (OE33; cell growth or viability, resazurin; 5 days).
`O=C(Nc1ccc([N+](=O)[O-])cc1)Nc1cccc(C(F)(F)F)c1` gave an IC50 of 0.75 µM (LAD2; degranulation).
For `CCOC(=O)c1nn(-c2cccc(Cl)c2)/c(=N/N=C(\C)c2ccc(NC(=O)c3ccc(Cl)cc3)cc2)s1`, the viability was 2.59% (HepG2; cell growth or viability, MTT; 5 µM).
For `CC(=NNC(N)=S)c1ccc(Nc2nnc(-c3ccc(Cl)cc3)c3ccccc23)cc1`, the cell death was 91.9% (HepG2; cell growth or viability, MTT; 2.5 µM).
`CNc1ncc2c(/C=C/C(=O)N3CCC(OC)CC3)nn(Cc3cccc(OC)c3)c2n1` has an EC50 of 2.89 µM (OE33; cell growth or viability, resazurin; 5 days).
`Cc1cc(C)n(C(C(=O)OC(C)C)n2nc(C)cc2C)n1` gave an IC50 of > 50 µM (A-431; cell growth or viability, MTT; 72 h).
With `CC(C)(C)c1cnc(CSc2cnc(NC(=O)C3CCN(CCCCSc4cccc5c4C(=O)N(C4CCC(=O)NC4=O)C5=O)CC3)s2)o1` (centres unmarked) the viability was 105% (HH; cell growth or viability, CCK-8; 10 nM).
`COC(=O)/C=C/c1nn(CC2CCCC2)c2ncnc(N)c12` has an EC50 of > 30 µM (OE33; cell growth or viability, resazurin; 5 days).
`S=C(Nc1ccccc1)Nc1ccc(Oc2nnc(-c3ccc(Cl)cc3)c3ccccc23)cc1` gave a viability of 57.1% (HepG2; cell growth or viability, MTT; 1.25 µM, 24 h).
`CC(C)(C)c1cnc(CSc2cnc(NC(=O)C3CCN(CCCCCCCSc4cccc5c4C(=O)N(C4CCC(=O)NC4=O)C5=O)CC3)s2)o1` (centres unmarked) gave a viability of 92.7% (HH; cell growth or viability, CCK-8; 0.1 µM).
`Nc1ncnc2c1c(/C=C/C(=O)N1CCC(O)CC1)nn2CC1CCCC1` gave an EC50 of > 30 µM (OE33; cell growth or viability, resazurin; 5 days).
The viability of `CC(=O)c1nn(-c2ccc(C)cc2)/c(=N/N=C(\C)c2ccc(NC(=O)c3ccccc3)cc2)s1` is reported as 5.9% (HepG2; cell growth or viability, MTT; 1.25 µM).
`CNc1ncc2c(/C=C/C(=O)N3CCC(OC)CC3)nn(CC(C)(C)C)c2n1` has an EC50 of > 30 µM (OE33; cell growth or viability, resazurin; 5 days).
`CC(=O)Nc1ccc(Oc2nnc(-c3ccc(Cl)cc3)c3ccccc23)cc1` gave a cell death of 93.5% (HepG2; cell growth or viability, MTT; 2.5 µM).
`O=C(Nc1ccc([N+](=O)[O-])cc1)Nc1ccc(C(F)(F)F)cc1` gave an IC50 of 0.17 µM (LAD2; degranulation).
`CC(C)(C)c1cnc(CSc2cnc(NC(=O)C3CCN(C(=O)COCCOCCSc4cccc5c4C(=O)N(C4CCC(=O)NC4=O)C5=O)CC3)s2)o1` (centres unmarked) gave a viability of 92.9% (HH; cell growth or viability, CCK-8; 0.25 µM).
`CNc1ncc2c(/C=C/C(=O)N3CCC(OC)CC3)nn(Cc3ccc(OC)cc3)c2n1` has an EC50 of 1.63 µM (OE33; cell growth or viability, resazurin; 5 days).
`C=CC(=O)NC1CCN(c2ncc3ncnc(Nc4ccc(Oc5ccc6c(c5)ncn6C)c(C)c4)c3n2)CC1` has an EC50 of 0.00659 µM (MKN-7; cell growth or viability).
The viability of `CCOC(=O)c1nn(-c2cccc(Cl)c2)/c(=N/N=C(\C)c2ccc(NC(=O)c3ccccc3)cc2)s1` is reported as 3.18% (HepG2; cell growth or viability, MTT; 0.625 µM).
The cell death of `CC(=NNC(=O)c1cccnc1)c1ccc(Nc2nnc(-c3ccc(Cl)cc3)c3ccccc23)cc1` is reported as 88.1% (HepG2; cell growth or viability, MTT; 1.25 µM).
The IC50 of `C[C@H]1Oc2cc(cnc2N)-c2c(nn(C)c2C#N)CN(C)C(=O)c2ccc(F)cc21` is reported as > 10 µM (A-431; cell growth or viability).
`CC(=NNC(=S)Nc1ccccc1)c1ccc(Nc2nnc(-c3ccc(Cl)cc3)c3ccccc23)cc1` gave a cell death of 95.7% (HepG2; cell growth or viability, MTT; 10 µM).
`CC(C)(C)c1cnc(CSc2cnc(NC(=O)C3CCN(C(=O)CCCSc4cccc5c4C(=O)N(C4CCC(=O)NC4=O)C5=O)CC3)s2)o1` (centres unmarked) gave a viability of 98% (HH; cell growth or viability, CCK-8; 0.1 µM).
`CNc1ncc2c(/C=C/C(=O)N3CCCC(N(C)C)C3)nn(CC3CCCC3)c2n1` (centres unmarked) has an EC50 of 17.7 µM (OE33; cell growth or viability, resazurin; 5 days).
The cell death of `O=C(C=Cc1ccccc1)Nc1ccc(Oc2nnc(-c3ccc(Cl)cc3)c3ccccc23)cc1` is reported as 87.9% (HepG2; cell growth or viability, MTT; 2.5 µM).
